Measured values taken from PMC7178755 (Toxicology and applied pharmacology, 2019).

Assay: Gavage toxicokinetics, summary statements over rats and mice
Format: in vivo
Conditions: rat, mouse, plasma, po
Outline: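 Single gavage doses in corn oil were given to male and female rats (9–10 wk; 34, 110, 340 mg/kg) and B6C3F1/N mice (10–11 wk; 34 mg/kg), with a 34 mg/kg IV tail-vein reference. Plasma was sampled from 5 min to 48 h. Free and total (enzyme-deconjugated) test compound was quantitated. F = dose-adjusted oral/IV free AUC0−∞; half-life taken as K10 half-life from compartmental fits.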

Oc1ccc(C(c2ccc(O)cc2)(C(F)(F)F)C(F)(F)F)cc1 [BPAF, Bisphenol AF]
half-life (Hsd:Sprague Dawley SD (rats), B6C3F1/N (mice)): ≤ 4.22 h | half-life (female, Harlan Sprague Dawley (rats) and B6C3F1/N (mice), 34 mg/kg): ~9 h
